{"source": "paper PMC3683132", "about": "(ACS chemical biology, 2013)", "key": {"[1]": {"system": "insulin receptor (IR) pre-mRNA alternative splicing", "test": "IR splicing assay", "format": "cell-based", "settings": "50 µM, DM1 cell model"}, "[2]": {"system": "(CUG)960 foci in HeLa cells transfected with DMPK-CUG960 and GFP-MBNL1", "test": "FISH / confocal microscopy of ribonuclear foci in fixed DM1 cell model", "format": "cell-based", "settings": "50 µM, 48 h", "outline": "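HeLa cells (ca. 120,000/well, on coverslips) were co-transfected next day at 70–80% confluence with 500 ng DMPK–CUG960 (or CUG0 control) and 500 ng GFP-MBNL1 plasmids using Lipofectamine. After 4 h the medium was changed and test compound added (20–100 µM) for two days; 50 µM spermine served as the control compound. Cells were fixed (4% PFA), permeabilized and probed with Cy3-(CAG)10 for 2 h at 37 °C. Nuclei were stained with TO-PRO-3 and scored by confocal microscopy; results are mean ± standard error of ≥3 independent experiments with two-tailed p-values.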"}}, "data": [{"smiles": "NCCCNCCCCNCCCN", "note": "[spermine, reference compound]", "values": [{"measurement": "effect on the IR mis-splicing", "setting": "[1]", "value": "no effect"}, {"measurement": "effect on (CUG)960 foci", "setting": "[2]", "value": "no effect"}]}]}
